PP1 counter = counter-screen for PP5 inhibitors: inhibitors of human PP1-alpha; inhibition, % at 6.7 µM; purified PP1alpha, OMFP fluorescence; P62136; 320,000 tested, 0.9% active;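 active = inhibition above the mean inhibition of all tested compounds plus 3 SD, computed separately for each screening campaign, cut at about 15% in these data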
Target sequence (P62136 whole entry, looked up): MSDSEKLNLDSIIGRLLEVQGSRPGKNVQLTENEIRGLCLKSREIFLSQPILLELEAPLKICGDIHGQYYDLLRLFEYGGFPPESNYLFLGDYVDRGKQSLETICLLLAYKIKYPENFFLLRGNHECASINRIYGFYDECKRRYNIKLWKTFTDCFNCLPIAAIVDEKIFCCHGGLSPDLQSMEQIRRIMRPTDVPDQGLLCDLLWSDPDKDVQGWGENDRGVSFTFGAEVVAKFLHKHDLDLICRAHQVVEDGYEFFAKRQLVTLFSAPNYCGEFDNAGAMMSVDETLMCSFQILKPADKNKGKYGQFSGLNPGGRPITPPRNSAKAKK
HIF activator = HIF pathway transcriptional activation. AID 1910. U2OS HRE-luciferase reporter, luminescence; normalized: DMSO 0%, desferrioxamine 100%. activation, % at 7.5 µM (by protocol). 300,000 tested, 0.32% active;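 active = mean activation of at least 10% of the iron chelator positive control signal, with at least half of replicates also reaching 10%; inconclusive = mean and replicate majority disagree about reaching 10%; inactive = mean and most replicates under 10%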
DNA FID counter = counter-screen for HCV NS3 helicase inhibitors: DNA intercalator displacement | DNA fluorescent intercalator displacement, fluorescence | inhibition, % at 7.9 µM | 290,000 tested, 0.17% active; in the data active = inhibition above about 37%;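 note: higher means more ethidium bromide displaced from hairpin DNA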
PP5 primary = inhibitors of human protein phosphatase 5 (PP5); purified PP5c, OMFP substrate fluorescence; inhibition, % at 6.7 µM; 320,000 tested, 0.18% active; AID 1987;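 active = inhibition above the campaign's mean inhibition across all tested compounds plus 3 SD, cut at about 9.5% in these data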
HCV NS3 hel inh = HCV NS3 helicase inhibition; NS3 helicase DNA unwinding, Cy5 molecular beacon fluorescence; 290,000 tested, 0.56% active; inhibition, % at 10.9 µM;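 active = inhibition above the mean of all tested compounds plus 3 SD, set per campaign, cut at about 35% in these data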
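Assay system: hepatitis C virus NS3 helicase domain fragment enzyme. Also added: annealed dual-labelled DNA beacon duplex, ATP-started. Timing: 1 h reaction at 25 °C, ATP-initiated. Technique: Cy5 fluorescence at 0 and 60 min, beacon hairpin quenching. Evaluation: % inhibition of unwinding. Replication: one well per compound.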
PP1 inh confirm = confirmation of human PP1 phosphatase inhibitors; purified PP1alpha, OMFP substrate fluorescence; inhibition, % at 6.7 µM; 1,900 tested, 52% active; shares compounds with PP1 counter;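 active = mean PP1 inhibition above a set limit taken from the earlier primary screen, cut at about 15% in these data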
PP5 inh counter = inhibits human PP5 phosphatase in PP1 counter-screen; AID 2360; shares compounds with PP1 counter; purified PP5c, OMFP fluorescence; 1,900 tested, 4% active; inhibition, % at 6.7 µM;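 active = mean PP5 inhibition over triplicate wells above about 9.5% taken from the earlier PP1 screen, limit read from the data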
A number is an active result; - = inactive; ? = inconclusive; . = not tested or not shown. This is a sample that favours compounds with a hit; in the whole collection about 1.9% have one here.

SMILES	PP1 counter	HIF activator	DNA FID counter	PP5 primary	HCV NS3 hel inh	PP1 inh confirm	PP5 inh counter
C#CCOCCOCCOCCNc1nc(N2CCN(C(=O)CCCCCCCCCCNC(=O)Cn3cc(CCCCCN)nn3)CC2)nc(N2CCN(C(=O)CCCCCCCCCCNC(=O)Cn3cc(CCCCCN)nn3)CC2)n1	32.7	.	.	-	.	-	-
NS(=O)(=O)c1cc(Cl)c(NC(=O)COC(=O)c2ccccn2)c(Cl)c1	-	.	.	-	.	.	.
C/C(CC(=O)Nc1ccc(Cl)cc1Cl)=N\NC(=O)c1cnccn1	-	-	-	-	-	.	.
CCCCCCSc1cc(-c2nc3cc(C)ccn3c2NC2CCCCC2)ccc1OC	22.5	-	.	-	.	-	-
Cc1cc(C(=O)OCC(=O)N(C)c2c(N)n(Cc3ccccc3)c(=O)[nH]c2=O)c(C)n1-c1ccccc1	20.5	.	.	-	.	-	-
COc1ccc(CNCC(O)COc2ccc(C(C)(C)c3ccccc3)cc2)cc1 (stereo not given)	23.8	-	-	-	-	-	-
Cn1c(=O)c2sccc2n(Cc2ccccc2)c1=O	-	-	-	-	-	.	.
CC(C)CCCN1C(N(C)C)=NC[C@@H]1C	-	.	.	-	.	.	.
O=[N+]([O-])c1ccc(N2CCN(S(=O)(=O)c3ccc(Cl)cc3)CC2)cc1NCc1cccnc1	19	-	-	-	-	16	-
O=c1[nH]c(/C=C/c2ccccc2Cl)nc2ccccc12	18	-	-	-	-	25	-
CC(C)(C)c1ccc(-c2n[nH]c(=S)n2-c2ccccc2)cc1	-	-	-	-	-	.	.
C=CCn1c(SCc2ccc(C(=O)Nc3nccs3)cc2)nnc1-c1ccc(C)c(Cl)c1	18	-	-	-	-	-	-
O=C(O)C1C2CCC(O2)C1C(=O)Nc1ccc(Cl)cc1F (stereo not given)	67	-	-	69	-	26	34
CCc1ccc(N=C2NC(=O)/C(=C/c3ccc(OCC(=O)O)c(OC)c3)S2)cc1	.	-	-	.	-	.	.
c1ccc(C2=Nn3c(nnc3-c3n[nH]c4c3CCC4)SC2)cc1	-	-	-	-	-	.	.
O=C1CC(N2CCN(S(=O)(=O)c3ccc([N+](=O)[O-])cc3)CC2)C(=O)N1c1ccccc1F (stereo not given)	-	.	.	-	.	.	.
CCCCCCCCCCOC(=O)Cn1c(COc2ccc(OC)cc2)[n+](C)c2ccccc21	34.7	-	-	-	-	-	-
O=C(NCCc1nnc2ccc(N3CCCC3)nn12)c1ccccc1	-	-	-	-	-	.	.
O=C(c1cc(-c2cccnc2)nc2ccc(Br)cc12)N1CCC2(CC1)OCCO2	.	.	-	.	-	.	.
CCCSc1nc(N)c2c3c(sc2n1)CN(C)CC3	-	-	-	-	-	.	.
COc1ccc([C@H]2Oc3cc(O)cc(O)c3C(=O)C2[C@@H]2C(=O)c3c(O)cc(O)cc3O[C@@H]2c2ccc(OC)cc2)cc1 (stereo not given in full)	25	-	.	-	.	-	-
O=C1NC(=O)/C(=C\c2ccc(OCc3cccc([N+](=O)[O-])c3)cc2)N1	43	-	-	-	-	20	-
O=C1c2cccc3cccc(c23)C(=O)N1CCc1ccccc1	-	-	-	-	-	.	.
CN(Cc1ccccn1)C(=O)C1CCC(=O)N(Cc2cccc(F)c2)C1 (stereo not given)	24	-	-	-	-	-	-
CCCn1c(N)c(C(=O)CSc2nc(C)nc3sc(C)c(C)c23)c(=O)[nH]c1=O	22.3	-	.	-	.	-	-
SMILES	PP1 counter	HIF activator	DNA FID counter	PP5 primary	HCV NS3 hel inh	PP1 inh confirm	PP5 inh counter
Nn1c(SCC(=O)Nc2ccc(OC(F)F)cc2)nnc1-c1ccco1	-	-	.	-	.	.	.
CCN(c1ccccc1)S(=O)(=O)c1ccc(C(=O)Nc2nnc(C3CC3)o2)cc1	30.7	-	-	-	-	29.4	-
Cc1ccc(S(=O)(=O)N2CCCOC2CNC(=O)C(=O)NCc2cccs2)cc1 (stereo not given)	-	-	-	-	-	.	.
Cc1cccc(NC(=S)NCc2ccc3c(c2)cc(C)n3C)c1C	18	-	-	-	-	-	-
CC(C)[C@H](Nc1ccc(C(F)(F)F)cc1[N+](=O)[O-])C(=O)O	-	-	-	-	-	.	.
CCOc1cccc(-c2nn(-c3ccccc3)cc2/C=C(/C#N)C(=O)NCCCn2ccnc2)c1	26	-	-	-	-	17	-
COc1cnc(-c2ccccn2)[nH]c1=O	-	-	-	-	-	.	.
CN(c1ccccc1)S(=O)(=O)c1ccc(C(=O)Nc2nnc(C3CC3)o2)cc1	21.9	-	-	-	-	18.7	-
CCCCCCCCCCOC(=O)Cn1c(COc2ccc(Cl)cc2)[n+](C)c2ccccc21	47.5	-	-	-	-	21.5	-
CC(C)(C)C(=O)N1N=C(c2ccc(NS(C)(=O)=O)cc2)CC1c1cccs1 (stereo not given)	23	-	-	-	-	-	-
COc1ccc(NC(=O)Nc2ccc(Cc3ccncc3)cc2)cc1OC	-	-	-	-	-	.	.
CC1Oc2ccccc2N(CC(=O)NCCN2CCOCC2)C1=O (stereo not given)	-	-	-	-	-	.	.
O=C(Nc1ccc(S(=O)(=O)Nc2nccs2)cc1)c1ccc(N2C(=O)c3ccccc3C2=O)cc1	27.5	-	-	-	-	-	-
O=C(CN1C(=O)NC2(CCCC2)C1=O)OCc1cccc(Br)c1	-	.	.	-	.	.	.
O=C(c1ccccc1)c1ccc(OCCCCN2CCCCC2)cc1	-	-	-	-	-	.	.
CCc1ccc(C(C)NC(=O)Cn2cnc3c(=O)n(C)c(=O)n(C)c32)cc1 (stereo not given)	-	-	-	-	-	.	.
CC(=O)Nc1cccc(-n2nnc(SCC(=O)N(C)c3ccccc3)n2)c1	-	-	-	-	-	.	.
Cc1cc(Cn2ccnc2)c(C)c([N+](=O)[O-])c1Cn1ccnc1	-	-	-	-	-	.	.
C=CCNC(=S)N1CCN(c2cc3c(cc2F)c(=O)c(C(=O)O)cn3CC)CC1	20	-	-	-	-	-	-
O=C(/C=C/c1cn(-c2ccccc2)nc1-c1ccccc1)Nc1ccc(C(=O)O)cc1	19	16	-	-	-	-	-
CN(C)/C=C1/C(=O)N(c2ccc([N+](=O)[O-])cc2)N=C1c1ccccc1	20	-	-	-	-	-	-
COc1cccc(C2C3=C(N=c4s/c(=C\c5ccc(OCC(=O)O)cc5)c(=O)n42)c2ccccc2CC3)c1 (stereo not given)	23	-	-	-	-	-	-
O=C(Nc1ccccc1N1CCN(C(=O)c2ccc(Cl)cc2)CC1)c1cc(Br)ccc1Cl	17.6	-	-	-	-	-	-
O=C1NC(=O)/C(=C\c2ccccc2OCc2ccc([N+](=O)[O-])cc2)N1	-	-	-	-	-	.	.
CC1CCc2c(sc3nc(CN4CCOCC4)nc(N4CCc5ccccc5C4)c23)C1 (stereo not given)	21	-	-	-	-	-	-
Cc1ccc(C=Nc2ccccc2C(N)=O)o1	-	-	-	-	-	.	.

High-throughput results deposited in PubChem by several laboratories.
